From publication PMC9262120 (Chembiochem : a European journal of chemical biology, 2022)

Legend:
TMV [1] = assay: TMV–TBPT25-FITC ELISA; assay type: binding, Tobacco mosaic virus; conditions: varying TMV coated on plates; Figure S5
CPMV = assay: Cross-reactivity ELISA, CPMV; assay type: binding, cowpea mosaic virus; conditions: conclusion
In short: (§1)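 Wells coated with 10 µg virus or VLP in 0.1 M bicarbonate, pH 8.6, overnight at 4 °C, then blocked with 5% BSA for 1 h at RT. 10^9 pfu phage in 5% BSA were added for 1 h, followed by 0.5% TBST washes. Detection used HRP anti-M13 (1:500, 1 h) and TMB for 10 min in the dark, read at 370 nm. Controls were empty M13KE phage and BSA-coated wells.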

TMGMV = assay: Cross-reactivity ELISA, TMGMV; assay type: binding, tobacco mild green mosaic virus; conditions: conclusion
In short: as §1

TMV [2] = assay: ELISA with biotinylated peptide on streptavidin plates; assay type: binding, Tobacco mosaic virus; conditions: CPMV-specific vs TMV-specific biotinylated peptide, Figure S3
In short: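 0.1 µg biotinylated peptide was bound to streptavidin-coated plates for 1 h at RT; control wells received 5% BSA without peptide. Plates were blocked with 5% BSA, then 10 µg TMV was added for 1 h. Detection used rabbit anti-TMV polyclonal (1:1000, 1 h), then HRP goat anti-rabbit (1:10,000, 1 h), then TMB for 5–10 min. Reactions were stopped with 2 M H₂SO₄ and read at 450 nm.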

BSA = assay: Off-target binding to blocking agent BSA; parameters: species or system bovine
[3] = target: T1, tobacco mild green mosaic virus particles (tobacco mild green mosaic virus, UniProt P03579 1-159); assay: ELISA
T1 sequence: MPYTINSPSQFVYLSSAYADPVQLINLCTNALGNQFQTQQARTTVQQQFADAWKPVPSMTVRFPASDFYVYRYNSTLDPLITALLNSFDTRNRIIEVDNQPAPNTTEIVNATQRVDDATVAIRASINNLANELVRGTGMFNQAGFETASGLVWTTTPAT

Molecule: H2N-GHRCRGGVCYKKKGGGSK/FITC/-CO2H [TBPT25-FITC]
- concentration dependence of binding (TMV [1]): the more TMV coated onto the plates, the higher signal

Molecule: H-GHRCRGGVCYKK-OH (cysteine pairing not given here) [TBPT25]
- off-target binding to CPMV (CPMV): Some off-target binding
- off-target binding to TMGMV (TMGMV): Some off-target binding
- TMV binding, random peptide comparison (TMV [2]): TMV binding to the TMV-specific TBPT25 was confirmed
- off-target binding to BSA (BSA): Some off-target binding

Molecule: GHRCRGGVCYKK (designed binder) [monoclonal phage T25 (M13 phage displaying [residues removed])]
- fold less binding than to TMV [3]: 1.2 fold
